Source: ChEMBL document CHEMBL1123517, “Synthesis and antiallergic activity of a novel series of 5-lipoxygenase inhibitors” (J Med Chem, 1986)

Legend:
Cavia porcellus [1] = assay: In vivo inhibition of ovalbumin induced bronchoconstriction in guinea pig by 50 mg/kg 10 min prior to challenge.; assay type: functional
In short: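 Male Hartley guinea pigs (350–600 g) sensitized to OA (5 mg ip + 5 mg sc), used 3–5 weeks later under pentobarbital (50 mg/kg ip), artificially ventilated. Indomethacin 10 mg/kg iv 9 min before challenge, chlorpheniramine 1.0 mg/kg iv 1 min later. Drug 50 mg/kg id 10 min before aerosolized 1% OA; controls saline.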

[2] = target: T1, Polyunsaturated fatty acid 5-lipoxygenase (Rattus norvegicus, UniProt P12527); assay: In vitro for inhibition of 5-HETE production in isolated rat polymorphonuclear leukocytes (PMNs); assay type: functional
T1 sequence (P12527 whole entry): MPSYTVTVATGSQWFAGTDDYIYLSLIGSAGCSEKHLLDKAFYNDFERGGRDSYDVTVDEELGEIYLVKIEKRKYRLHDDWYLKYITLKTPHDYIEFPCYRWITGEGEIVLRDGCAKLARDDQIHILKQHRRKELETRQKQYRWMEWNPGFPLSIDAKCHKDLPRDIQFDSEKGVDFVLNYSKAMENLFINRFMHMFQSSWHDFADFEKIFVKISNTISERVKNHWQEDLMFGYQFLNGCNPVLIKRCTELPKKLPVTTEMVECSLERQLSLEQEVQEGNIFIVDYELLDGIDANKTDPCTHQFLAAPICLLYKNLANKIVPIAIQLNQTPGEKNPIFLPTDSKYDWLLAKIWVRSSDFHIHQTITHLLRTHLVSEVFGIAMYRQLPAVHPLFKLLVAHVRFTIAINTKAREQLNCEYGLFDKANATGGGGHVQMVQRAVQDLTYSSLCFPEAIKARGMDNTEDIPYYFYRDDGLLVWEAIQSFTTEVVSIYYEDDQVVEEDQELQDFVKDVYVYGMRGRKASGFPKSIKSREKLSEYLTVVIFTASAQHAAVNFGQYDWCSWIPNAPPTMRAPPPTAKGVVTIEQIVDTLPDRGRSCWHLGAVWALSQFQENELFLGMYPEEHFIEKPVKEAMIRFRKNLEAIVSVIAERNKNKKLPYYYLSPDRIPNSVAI
In short: (§1)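 Peritoneal PMNs from female Wistar rats (150–250 g) given 6% glycogen ip; harvested at 24 h by lavage, resuspended at 2×10^7 cells/mL in HBSS with Ca2+/Mg2+ and 10 mM L-cysteine. Drug or vehicle preincubated 10 min at 37 °C; then A23187 (10 μM) plus 0.5 μCi [14C]arachidonic acid for 10 min. Stopped at pH 3.5, ether-extracted; IC50 per metabolite by nonlinear regression.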

[3] = target: T1, Polyunsaturated fatty acid 5-lipoxygenase; assay: In vitro for inhibition of LTB4 (leukotriene B4) production in isolated rat polymorphonuclear leukocytes (PMNs).; assay type: functional; in short: as §1
Cavia porcellus [4] = species on record: Cavia porcellus; assay: Competitive inhibition of LTD4-induced contraction of isolated guinea pig tracheal spiral strips
Rattus norvegicus = species on record: Rattus norvegicus; assay: Compound was tested in vitro for inhibition of 5-HETE production in isolated rat polymorphonuclear leukocytes (PMNs) at 50 uM; assay type: functional

IC50 [2] [µM] | IC50 [3] [µM] | Structure (SMILES) | inhibition in vivo at 50 mg/kg (Cavia porcellus [1]) [%] | pKB (Cavia porcellus [4]) | inhibition at 50 µM (Rattus norvegicus) [%]
14.2 | 11.7 | COC(=O)CC(=O)Nc1cccc(COc2ccc(C(C)=O)c(O)c2)c1 | 61.4 | 4.94 | –
– | – | COC(=O)CC(=O)Nc1cccc(COc2ccc(C(C)=O)c(OC)c2)c1 | 64.3 | – | –
32.7 | 39.3 | COC(=O)CCCC(=O)Nc1cccc(COc2ccc(C(C)=O)c(O)c2)c1 | -0.1 | – | –
– | – | CCCCCC(=O)c1ccc(OCc2cccc(NC(=O)CC(=O)OC)c2)cc1OC | 0 | – | –
5.6 | 7.09 | CCc1ccc(OCc2cccc(NC(=O)CCC(=O)OC)c2)cc1OC | 0.2 | – | –
5.35 | 20.4 | COC(=O)C1CC(=O)N(c2cccc(COc3ccc(C(C)=O)c(F)c3)c2)C1 (configuration not stated) | – | – | –
– | – | COC(=O)CC(=O)Nc1cccc(COc2ccc(C(C)=O)cc2)c1 | 37.2 | – | < 50
– | – | CCc1ccc(OCc2cccc(NC(=O)CC(=O)OC)c2)cc1OC | 0.2 | – | –
1.59 | 1.7 | CCCCCCc1ccc(OCc2cccc(NC(=O)CC(=O)OC)c2)cc1OC | -0.2 | – | –
– | – | COC(=O)C(=O)Nc1cccc(COc2ccc(C(C)=O)c(F)c2)c1 | 57.3 | – | –
3.71 | 3.87 | CCCCCC(=O)c1ccc(OCc2cccc(NC(=O)CCC(=O)OC)c2)cc1OC | 0 | – | –
– | – | COC(=O)CC(=O)Nc1cccc(COc2cccc(OC)c2)c1 | – | – | < 50
– | – | CCCCCCc1ccc(OCc2cccc(NC(=O)CCC(=O)OC)c2)cc1OC | 0.2 | – | –
25.1 | 39.5 | COC(=O)C(=O)Nc1cccc(COc2ccc(C(C)=O)c(O)c2)c1 | 0.1 | – | –
– | – | CCCCCC(=O)c1ccc(OCc2cccc(NC(=O)CCC(=O)OC)c2)cc1O | 0 | – | –
– | – | COC(=O)CCC(=O)Nc1cccc(COc2ccc(C(C)=O)c(F)c2)c1 | 20.8 | – | –
– | – | COC(=O)CCC(=O)Nc1cccc(COc2ccc(C(C)=O)c(O)c2)c1 | 37.9 | – | –
– | – | COC(=O)CCC(=O)Nc1cccc(COc2ccc(C(C)=O)c(OC)c2)c1 | 0.11 | – | –
– | – | COC(=O)CCCC(=O)Nc1cccc(COc2ccc(C(C)=O)c(F)c2)c1 | 0 | – | –
– | – | CCCc1c(OCc2cccc(NC(=O)CC(=O)OC)c2)ccc(C(C)=O)c1O | 24.8 | – | –
– | – | CCCCCC(=O)c1ccc(OCc2cccc(NC(=O)CC(=O)OC)c2)cc1O | -0.5 | – | –
25.5 | 22.5 | COC(=O)CC(=O)Nc1cccc(COc2ccc(C(C)=O)c(F)c2)c1 | 0 | – | –
41 | 21.6 | CCCc1c(OCCCCc2nnn[nH]2)ccc(C(C)=O)c1O [TOMELUKAST] | 78.8 | – | –
